ChEMBL document CHEMBL1157843, “Synthesis and anticonvulsant activity of a new 6-alkoxy-[1,2,4]triazolo[4,3-b]pyridazine” (Eur J Med Chem, 2010)
The source made the active and inactive calls. No cut-off for these calls is given here.

What was measured:
Mus musculus [1] = test: Anticonvulsant in mouse assessed as protection against maximum electric stimulus-induced seizures at 30 mg/kg, ip after 4 hrs; format: functional, organism-based; set-up: dose 30 mg/kg
Procedure, shortened: (§1)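 Phase-I qualitative MES screen following NIH ADD protocol. KunMing mice (18–25 g), three per dose, test agent in polyethylene glycol-400 i.p. at 30, 100 or 300 mg/kg. Protection assessed 0.5 h and 4 h after dosing; scored as animals protected/animals tested.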

Mus musculus [2] = test: Neurotoxicity against mouse at 30 mg/kg, ip after 0.5 hrs by rotarod ataxia test; format: toxicity, organism-based; set-up: dose 30 mg/kg, route intraperitoneal; conditions: in vivo
Procedure, shortened: (§2)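 Phase-I rotarod ataxia screen per NIH ADD protocol. KunMing mice (18–25 g), three per dose, test agent in polyethylene glycol-400 i.p. at 30, 100 or 300 mg/kg. Neurological deficit read 30 min and 4 h after dosing; scored as animals showing toxicity/animals tested.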

Mus musculus [3] = test: Neurotoxicity against mouse at 30 mg/kg, ip after 4 hrs by rotarod ataxia test; format: toxicity, organism-based; set-up: dose 30 mg/kg, route intraperitoneal; conditions: in vivo; procedure, shortened: as §2
Mus musculus [4] = test: Anticonvulsant in ip dosed mouse assessed as protection against maximum electric stimulus-induced seizures; format: functional
Procedure, shortened: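 Phase-II quantitation in KunMing mice (18–25 g), vehicle polyethylene glycol-400. Groups of 10 received a range of i.p. doses until at least three points fell within 10–90% MES protection or minimal rotarod neurotoxicity. ED50, TD50 and 95% confidence intervals computed from regression by an NINDS program. PI = TD50/ED50.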

[5] = Neurotoxicity against ip dosed mouse by rotarod ataxia test; format: toxicity, organism-based; conditions: in vivo
Mus musculus [6] = test: Protective index, ratio of TD50 for ip dosed mouse to ED50 for maximum electric stimulus-induced seizure in ip dosed mouse; format: functional
Mus musculus [7] = test: Anticonvulsant in mouse assessed as protection against maximum electric stimulus-induced seizures at 100 mg/kg, ip after 4 hrs; format: functional, organism-based; set-up: dose 100 mg/kg; procedure, shortened: as §1
Mus musculus [8] = test: Neurotoxicity against mouse at 100 mg/kg, ip after 0.5 hrs by rotarod ataxia test; format: toxicity, organism-based; set-up: dose 100 mg/kg, route intraperitoneal; conditions: in vivo; procedure, shortened: as §2
Mus musculus [9] = test: Neurotoxicity against mouse at 100 mg/kg, ip after 4 hrs by rotarod ataxia test; format: toxicity, organism-based; set-up: dose 100 mg/kg, route intraperitoneal; conditions: in vivo; procedure, shortened: as §2
Mus musculus [10] = test: Anticonvulsant in mouse assessed as protection against maximum electric stimulus-induced seizures at 30 mg/kg, ip after 0.5 hrs; format: functional, organism-based; set-up: dose 30 mg/kg; procedure, shortened: as §1
Mus musculus [11] = organism: Mus musculus; test: Sedative-hypnotic activity in mouse assessed as reduction in righting reflex; format: organism-based; conditions: in vivo
Procedure, shortened: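 Phase-III work in KunMing mice: behaviour observed at intervals up to 24 h after i.p. TD50, 2TD50 and 4TD50 doses. […] Ratio taken as HD50 divided by i.p. MES ED50.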

Mus musculus [12] = organism: Mus musculus; test: Ratio of HD50 for hypnotic activity to EC50 for inhibition of maximum electric stimulus-induced seizure in mouse; format: functional
Mus musculus [13] = test: Anticonvulsant activity in mouse assessed as inhibition of PTZ-induced clonic seizure at 50 mg/kg, ip administered 30 mins prior to PTZ challenge measured after 0.5 hrs; format: functional; conditions: route intraperitoneal
Procedure, shortened: (§3)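 KunMing mice, 18–25 g, groups of 10; test agent in polyethylene glycol-400 given i.p. 30 min before convulsant. PTZ 85 mg/kg s.c., 3-MP 40 mg/kg s.c., isoniazid 250 mg/kg i.p.; doses chosen to induce seizures in at least 97% of animals. Individual cages, 30 min observation; clonic seizures, tonic seizures and lethality recorded.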

Mus musculus [14] = test: Anticonvulsant activity in mouse assessed as inhibition of PTZ-induced tonic seizure at 50 mg/kg, ip administered 30 mins prior to PTZ challenge measured after 0.5 hrs; format: functional; conditions: route intraperitoneal; procedure, shortened: as §3
Mus musculus [15] = test: Anticonvulsant activity in mouse assessed as reduction of PTZ-induced lethality at 50 mg/kg, ip administered 30 mins prior to PTZ challenge measured after 0.5 hrs; format: functional; set-up: scale not given: the % may be the effect or the level left; conditions: route intraperitoneal
Mus musculus [16] = test: Anticonvulsant activity in mouse assessed as inhibition of isoniazid-induced clonic seizure at 50 mg/kg, ip administered 30 mins prior to isoniazid challenge measured after 0.5 hrs; format: functional; conditions: route intraperitoneal; procedure, shortened: as §3
Mus musculus [17] = test: Anticonvulsant activity in mouse assessed as inhibition of isoniazid-induced tonic seizure at 50 mg/kg, ip administered 30 mins prior to isoniazid challenge measured after 0.5 hrs; format: functional; conditions: route intraperitoneal; procedure, shortened: as §3
Mus musculus [18] = test: Anticonvulsant activity in mouse assessed as reduction of isoniazid-induced lethality at 50 mg/kg, ip administered 30 mins prior to isoniazid challenge measured after 0.5 hrs; format: functional; set-up: scale not given: the % may be the effect or the level left; conditions: route intraperitoneal
Mus musculus [19] = test: Anticonvulsant activity in mouse assessed as inhibition of 3-mercaptopropionic acid-induced clonic seizure at 50 mg/kg, ip administered 30 mins prior to 3-mercaptopropionic acid challenge measured after 0.5 hrs; format: functional; conditions: route intraperitoneal; procedure, shortened: as §3
Mus musculus [20] = test: Anticonvulsant activity in mouse assessed as inhibition of 3-mercaptopropionic acid-induced tonic seizure at 50 mg/kg, ip administered 30 mins prior to 3-mercaptopropionic acid challenge measured after 0.5 hrs; format: functional; conditions: route intraperitoneal; procedure, shortened: as §3
Mus musculus [21] = test: Anticonvulsant activity in mouse assessed as reduction of 3-mercaptopropionic acid-induced lethality at 50 mg/kg, ip administered 30 mins prior to 3-mercaptopropionic acid challenge measured after 0.5 hrs; format: functional; set-up: scale not given: the % may be the effect or the level left; conditions: route intraperitoneal
Mus musculus [22] = test: Anticonvulsant activity in mouse assessed as inhibition of thiosemicarbazide-induced clonic seizure at 50 mg/kg, ip administered 30 mins prior to thiosemicarbazide challenge measured after 2.5 hrs; format: functional; conditions: route intraperitoneal
Procedure, shortened: (§4)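 KunMing mice (18–25 g), groups of 10, pretreated i.p. with test agent in polyethylene glycol-400 30 min before thiosemicarbazide 50 mg/kg i.p. Animals kept in individual cages and watched for 2 h 30 min, noting clonic seizures, tonic seizures and lethality.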

Mus musculus [23] = test: Anticonvulsant activity in mouse assessed as inhibition of thiosemicarbazide-induced tonic seizure at 50 mg/kg, ip administered 30 mins prior to thiosemicarbazide challenge measured after 2.5 hrs; format: functional; conditions: route intraperitoneal; procedure, shortened: as §4
Mus musculus [24] = test: Anticonvulsant activity in mouse assessed as reduction of thiosemicarbazide-induced lethality at 50 mg/kg, ip administered 30 mins prior to thiosemicarbazide challenge measured after 2.5 hrs; format: functional; set-up: scale not given: the % may be the effect or the level left; conditions: route intraperitoneal
Mus musculus [25] = test: Anticonvulsant in po dosed mouse assessed as protection against maximum electric stimulus-induced seizures; format: functional
Procedure, shortened: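 Oral version of the phase-II protocol in KunMing mice (18–25 g). Groups of 10 dosed p.o. over a range giving at least three points between 10–90% MES protection or rotarod minimal neurotoxicity. Testing at 2 h time to peak effect. ED50 and TD50 with 95% confidence intervals from regression. PI = TD50/ED50.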

Mus musculus [26] = test: Protective index, ratio of TD50 for po dosed mouse to ED50 for maximum electric stimulus-induced seizure in po dosed mouse; format: functional
[27] = Neurotoxicity against po dosed mouse by rotarod ataxia test; format: toxicity, organism-based; conditions: in vivo
Mus musculus [28] = test: Anticonvulsant in mouse assessed as protection against maximum electric stimulus-induced seizures at 100 mg/kg, ip after 0.5 hrs; format: functional, organism-based; set-up: dose 100 mg/kg; procedure, shortened: as §1

Compound | Activity (Mus musculus [2]) | Activity (Mus musculus [3]) | ED50 (Mus musculus [4]) [mg/kg] | TD50 [5] [mg/kg] | PI (Mus musculus [6]) | Activity (Mus musculus [7]) | Activity (Mus musculus [8]) | Activity (Mus musculus [9]) | further results
CCCCCCOc1ccc2nncn2n1 | Toxic | Non-toxic | 32.9 | 60.8 | 1.8 | – | – | – | Activity (Mus musculus [1]): inactive
COc1ccccc1Oc1ccc2nncn2n1 | – | – | > 100 | – | – | inactive | Non-toxic | Non-toxic | –
CCCCCCCCCCOc1ccc2nncn2n1 | – | – | > 100 | – | – | inactive | Toxic | Non-toxic | –
CCC1(c2ccccc2)C(=O)NC(=O)NC1=O [PHENOBARBITAL] | – | – | 21.8 | – | – | – | – | – | –
Cc1cccc(Oc2ccc3nncn3n2)c1 | – | – | > 100 | – | – | inactive | Non-toxic | Non-toxic | –
Clc1ccc(Oc2ccc3nncn3n2)c(Cl)c1 | Non-toxic | Non-toxic | 17.3 | 380 | 22 | – | – | – | Activity (Mus musculus [10]): Active; HD50 (Mus musculus [11]): 746.6 mg/kg; Ratio (Mus musculus [12]): 43.2; inhibition in vivo at 50 mg/kg (Mus musculus [13]): 100%; inhibition in vivo at 50 mg/kg (Mus musculus [14]): 10%; Activity (Mus musculus [15]): 0%; inhibition in vivo at 50 mg/kg (Mus musculus [16]): 90%; inhibition in vivo at 50 mg/kg (Mus musculus [17]): 0%; Activity (Mus musculus [18]): 0%; inhibition in vivo at 50 mg/kg (Mus musculus [19]): 80%; inhibition in vivo at 50 mg/kg (Mus musculus [20]): 0%; Activity (Mus musculus [21]): 40%; inhibition in vivo at 50 mg/kg (Mus musculus [22]): 90%; inhibition in vivo at 50 mg/kg (Mus musculus [23]): 0%; Activity (Mus musculus [24]): 40%; ED50 (Mus musculus [25]): 45.6 mg/kg; PI (Mus musculus [26]): 12; TD50 [27]: 546 mg/kg
Fc1ccc(Oc2ccc3nncn3n2)cc1 | Non-toxic | Non-toxic | 38 | 317 | 8.3 | – | – | – | Activity (Mus musculus [1]): inactive
Clc1cccc(Oc2ccc3nncn3n2)c1 | Non-toxic | Non-toxic | 39.4 | 228 | 5.8 | – | – | – | –
Cc1ccccc1Oc1ccc2nncn2n1 | – | – | 54.8 | 220 | 4.01 | inactive | Non-toxic | Non-toxic | Activity (Mus musculus [28]): Active
CCCCCCCCCOc1ccc2nncn2n1 | – | – | > 100 | – | – | inactive | Toxic | Non-toxic | –
CCCCOc1ccc2nncn2n1 | – | – | > 100 | – | – | inactive | Toxic | Non-toxic | –
Clc1ccccc1Oc1ccc2nncn2n1 | – | – | 47.3 | 190 | 4 | inactive | Non-toxic | Non-toxic | Activity (Mus musculus [28]): Active
CCCCCOc1ccc2nncn2n1 | Toxic | Non-toxic | 39.4 | 70.4 | 1.79 | – | – | – | Activity (Mus musculus [1]): inactive
CCCCCCCCOc1ccc2nncn2n1 | – | – | > 100 | – | – | – | Toxic | Non-toxic | Activity (Mus musculus [1]): inactive
CCCCCCCOc1ccc2nncn2n1 | Toxic | Non-toxic | 42.4 | 73 | 1.7 | – | – | – | Activity (Mus musculus [1]): inactive
Brc1ccc(Oc2ccc3nncn3n2)cc1 | – | – | 49.1 | 329 | 6.7 | inactive | Non-toxic | Non-toxic | Activity (Mus musculus [28]): Active
NC(=O)N1c2ccccc2C=Cc2ccccc21 [CARBAMAZEPINE] | – | – | 8.8 | – | – | – | – | – | HD50 (Mus musculus [11]): 172 mg/kg; inhibition in vivo at 50 mg/kg (Mus musculus [13]): 100%; inhibition in vivo at 50 mg/kg (Mus musculus [14]): 0%; Activity (Mus musculus [15]): 0%; inhibition in vivo at 50 mg/kg (Mus musculus [16]): 40%; inhibition in vivo at 50 mg/kg (Mus musculus [17]): 0%; Activity (Mus musculus [18]): 0%; inhibition in vivo at 50 mg/kg (Mus musculus [19]): 80%; inhibition in vivo at 50 mg/kg (Mus musculus [20]): 0%; Activity (Mus musculus [21]): 10%; inhibition in vivo at 50 mg/kg (Mus musculus [22]): 90%; inhibition in vivo at 50 mg/kg (Mus musculus [23]): 0%; Activity (Mus musculus [24]): 0%
O=c1ccc(Oc2ccccc2)n[nH]1 | – | – | 110 | 274 | 2.5 | inactive | – | Non-toxic | –
Cc1ccc(Oc2ccc3nncn3n2)cc1 | – | – | > 100 | – | – | inactive | Non-toxic | Non-toxic | –
Clc1ccc(Oc2ccc3nncn3n2)cc1 | Non-toxic | Non-toxic | 36.7 | 394 | 10.7 | – | – | – | –
COc1ccc(Oc2ccc3nncn3n2)cc1 | – | – | > 100 | – | – | inactive | Non-toxic | Non-toxic | –
